# Test results reported in ChEMBL document CHEMBL1147601, “Synthesis, biodistribution and micro-PET imaging of radiolabeled antimitotic agent T138067 analogues” (Bioorg Med Chem Lett, 2004).
# Experiments:
# Mus musculus [1] = assay: In vivo biodistribution of compound in small intestine of MCF-7 transfected with IL-1alpha implanted athymic mice at 30 min post iv injection; format: ADME, organism-based; conditions: 0.5 h
# Summary of the method: (§1)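 Tumor-bearing athymic mice 8 weeks after xenograft implantation; tail-vein iv dose of 1–3 mCi [11C]-labeled tracer (subpharmacologic) in conscious restrained animals. Killed by decapitation under halothane at 30 min. Tissues excised and weighed, decay-corrected radioactivity gamma-counted, expressed as % injected dose/g. Tumor/blood and tumor/muscle ratios taken from these values. Mean ± SD, n=3 mice.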
# Mus musculus [2] = assay: In vivo biodistribution of compound in blood of MCF-7 transfected with IL-1alpha implanted athymic mice at 30 min post iv injection; format: ADME, organism-based; conditions: 0.5 h; summary of the method: as §1
# Mus musculus [3] = assay: In vivo biodistribution of compound in heart of MCF-7 transfected with IL-1alpha implanted athymic mice at 30 min post iv injection; format: ADME, organism-based; conditions: 0.5 h; summary of the method: as §1
# [4] = In vivo biodistribution ratio in tumor to that of blood (T/B ratio) in MDA-MB-435 implanted athymic mice; format: functional
# Summary of the method: (§2)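 Athymic mice 8 weeks after MDA-MB-435 xenograft implantation received a subpharmacologic iv tail-vein dose of the 11C-labelled tracer under conscious restraint. They were killed by decapitation under halothane at 30 min post injection. Tissues were excised and weighed, and decay-corrected radioactivity was gamma-counted as % id/g. The ratio is tumor %id/g over muscle or blood %id/g, given as mean ± SD of n=3 mice.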
# Mus musculus [5] = assay: In vivo biodistribution of compound in brain of MCF-7 transfected with IL-1alpha implanted athymic mice at 30 min post iv injection; format: ADME, organism-based; conditions: 0.5 h; summary of the method: as §1
# Mus musculus [6] = assay: In vivo biodistribution of compound in liver of MDA-MB-435 implanted athymic mice at 30 min post iv injection; format: ADME, organism-based; conditions: 0.5 h; summary of the method: as §1
# Mus musculus [7] = assay: In vivo biodistribution of compound in bone of MDA-MB-435 implanted athymic mice at 30 min post iv injection; format: ADME, organism-based, Bone element; conditions: 0.5 h; summary of the method: as §1
# Mus musculus [8] = assay: In vivo biodistribution of compound in kidney of MCF-7 transfected with IL-1alpha implanted athymic mice at 30 min post iv injection; format: ADME, organism-based; conditions: 0.5 h; summary of the method: as §1
# [9] = In vivo biodistribution ratio in tumor to that of blood (T/B ratio) in MCF-7 transfected with IL-1alpha implanted athymic mice; format: ADME, organism-based; conditions: mouse; summary of the method: as §1
# Mus musculus [10] = assay: In vivo biodistribution of compound in brain of MDA-MB-435 implanted athymic mice at 30 min post iv injection; format: ADME, organism-based; conditions: 0.5 h; summary of the method: as §1
# Mus musculus [11] = assay: In vivo biodistribution of compound in spleen of MCF-7 transfected with IL-1alpha implanted athymic mice at 30 min post iv injection; format: ADME, organism-based; conditions: 0.5 h; summary of the method: as §1
# Mus musculus [12] = assay: In vivo biodistribution of compound in muscle of MDA-MB-435 implanted athymic mice at 30 min post iv injection; format: ADME, organism-based, Muscle tissue; conditions: 0.5 h; summary of the method: as §1
# Mus musculus [13] = assay: In vivo biodistribution of compound in lungs of MCF-7 transfected with IL-1alpha implanted athymic mice at 30 min post iv injection; format: ADME, organism-based, Lung; conditions: 0.5 h; summary of the method: as §1
# Mus musculus [14] = assay: In vivo biodistribution of compound in liver of MCF-7 transfected with IL-1alpha implanted athymic mice at 30 min post iv injection; format: ADME, organism-based; conditions: 0.5 h; summary of the method: as §1
# Mus musculus [15] = assay: In vivo biodistribution of compound in heart of MDA-MB-435 implanted athymic mice at 30 min post iv injection; format: ADME, organism-based; conditions: 0.5 h; summary of the method: as §1
# Mus musculus [16] = assay: In vivo biodistribution of compound in tumor of MCF-7 transfected with IL-1alpha implanted athymic mice at 30 min post iv injection; format: ADME, organism-based; conditions: 0.5 h; summary of the method: as §1
# Mus musculus [17] = assay: In vivo biodistribution of compound in lungs of MDA-MB-435 implanted athymic mice at 30 min post iv injection; format: ADME, organism-based, Lung; conditions: 0.5 h; summary of the method: as §1
# Mus musculus [18] = assay: In vivo biodistribution ratio in tumor to that of muscle (T/M ratio) in MCF-7 transfected with IL-1alpha implanted athymic mice; format: ADME, organism-based, Muscle tissue; summary of the method: as §1
# Mus musculus [19] = assay: In vivo biodistribution of compound in blood of MDA-MB-435 implanted athymic mice at 30 min post iv injection; format: ADME, organism-based; conditions: 0.5 h; summary of the method: as §1
# Mus musculus [20] = assay: In vivo biodistribution of compound in muscle of MCF-7 transfected with IL-1alpha implanted athymic mice at 30 min post iv injection; format: ADME, organism-based, Muscle tissue; conditions: 0.5 h; summary of the method: as §1
# [21] = In vivo biodistribution ratio in tumor to that of muscle (T/M ratio) in MDA-MB-435 implanted athymic mice; format: functional, Muscle tissue; summary of the method: as §2
# Mus musculus [22] = assay: In vivo biodistribution of compound in kidneys of MDA-MB-435 implanted athymic mice at 30 min post iv injection; format: ADME, organism-based, Kidney; conditions: 0.5 h; summary of the method: as §1
# Mus musculus [23] = assay: In vivo biodistribution of compound in bone of MCF-7 transfected with IL-1alpha implanted athymic mice at 30 min post iv injection; format: ADME, organism-based, Bone element; conditions: 0.5 h; summary of the method: as §1
# Mus musculus [24] = assay: In vivo biodistribution of compound in small intestine of MDA-MB-435 implanted athymic mice at 30 min post iv injection; format: ADME, organism-based; conditions: 0.5 h; summary of the method: as §1
# Mus musculus [25] = assay: In vivo biodistribution of compound in tumor of MDA-MB-435 implanted athymic mice at 30 min post iv injection; format: ADME, organism-based; conditions: 0.5 h; summary of the method: as §1
# Mus musculus [26] = assay: In vivo biodistribution of compound in spleen of MDA-MB-435 implanted athymic mice at 30 min post iv injection; format: ADME, organism-based; conditions: 0.5 h; summary of the method: as §1
structure (smiles),measurement,setting,value
[11CH3]Oc1ccc(NS(=O)(=O)c2c(F)c(F)c(F)c(F)c2F)cc1F,Injected dose/g,Mus musculus [1],5.16%
same,Injected dose/g,Mus musculus [2],1.68%
same,Injected dose/g,Mus musculus [3],1.75%
same,Ratio,[4],5.63
same,Injected dose/g,Mus musculus [5],1.53%
same,Injected dose/g,Mus musculus [6],14.92%
same,Injected dose/g,Mus musculus [7],1.75%
same,Injected dose/g,Mus musculus [8],3.34%
same,Kp,[9],0.94
same,Injected dose/g,Mus musculus [10],1.03%
same,Injected dose/g,Mus musculus [11],2.01%
same,Injected dose/g,Mus musculus [12],1.99%
same,Injected dose/g,Mus musculus [13],4.95%
same,Injected dose/g,Mus musculus [14],6.79%
same,Injected dose/g,Mus musculus [15],8.54%
same,Injected dose/g,Mus musculus [16],1.51%
same,Injected dose/g,Mus musculus [17],9.2%
same,Ratio,Mus musculus [18],0.89
same,Injected dose/g,Mus musculus [19],0.35%
same,Injected dose/g,Mus musculus [20],1.7%
same,Ratio,[21],1.01
same,Injected dose/g,Mus musculus [22],17.62%
same,Injected dose/g,Mus musculus [23],1.31%
same,Injected dose/g,Mus musculus [24],6.19%
same,Injected dose/g,Mus musculus [25],1.92%
same,Injected dose/g,Mus musculus [26],2.95%
